Screening data as filed in PubChem BioAssay.
Scp1 inh – Scp-1 (human) phosphatase inhibition; Q9GZU7; Recombinant Scp1, phosphopeptide, malachite green phosphate absorbance; inhibition, % at 20 µM; 340,000 tested, 0.88% active; AID 493091;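 active = inhibition above about 50% at 20 µM, limit read from the data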
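Incubation: 45 min enzyme reaction at room temperature / System: truncated SCP-1 phosphatase (76-261aa) / Reagent: Phospho 17-mer peptide substrate / Buffer or medium: Acidic Tris acetate buffer with magnesium and detergent / Signal: absorbance at 630 nm / Doses: one concentration, 20 µM, with 1.0% DMSO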
LMPTP inh – blocks human LMPTP phosphatase | inhibition, % at 20 µM | AID 651560 | P24666 | 360,000 tested, 0.22% active | recombinant LMPTP-A, OMFP fluorogenic substrate, fluorescence intensity;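 active = compounds that cut the enzyme signal by at least half of the control window in the single-dose screen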
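Buffer or medium: Bis-Tris pH 6.0, DTT, detergent; Assay system: LMPTP-A enzyme; Quantity: 0.625 nM enzyme; Detection: endpoint fluorescence intensity; Times: 50 min dark incubation at room temperature; Controls: substrate-only low control, DMSO enzyme-plus-substrate high control; Doses: single 20 µM dose; Read-out: percent inhibition versus substrate-only and uninhibited controls; Reagent: 400 µM OMFP.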
STEP block – STEP (human) phosphatase inhibition; 360,000 tested, 0.25% active; recombinant STEP, OMFP fluorogenic substrate, fluorescence; inhibition, % at 20 µM; P54829;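 active = inhibition at 20 µM, scaled per plate between control wells, above about 37%, limit read from the data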
Target sequence (P54829 whole entry, looked up): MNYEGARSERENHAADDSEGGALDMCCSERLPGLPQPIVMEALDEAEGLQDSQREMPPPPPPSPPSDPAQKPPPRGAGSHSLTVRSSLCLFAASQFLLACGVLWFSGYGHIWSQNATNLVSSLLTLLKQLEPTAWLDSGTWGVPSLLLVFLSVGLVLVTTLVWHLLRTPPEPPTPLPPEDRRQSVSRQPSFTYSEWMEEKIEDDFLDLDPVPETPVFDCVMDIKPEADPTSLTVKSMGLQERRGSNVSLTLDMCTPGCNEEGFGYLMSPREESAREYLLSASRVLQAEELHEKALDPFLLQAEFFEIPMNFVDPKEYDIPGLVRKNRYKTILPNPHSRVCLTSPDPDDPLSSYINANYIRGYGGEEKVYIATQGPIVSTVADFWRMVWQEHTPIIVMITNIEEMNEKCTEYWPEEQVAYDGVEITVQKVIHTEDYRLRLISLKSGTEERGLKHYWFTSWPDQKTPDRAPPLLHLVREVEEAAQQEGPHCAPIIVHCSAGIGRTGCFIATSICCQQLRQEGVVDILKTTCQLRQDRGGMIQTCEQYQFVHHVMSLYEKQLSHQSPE
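Test system: STEP tyrosine phosphatase / Reagent: OMFP at 25 µM / Doses: 20 µM, 1% DMSO / Read-out: percent inhibition scaled to no-enzyme and uninhibited-enzyme controls, plate-pattern corrected / Detection: FITC-channel fluorescence of OMFP product / Medium: Bis-Tris buffer pH 6.0, 2.5 mM DTT, 0.005% Tween 20 / Schedule: 20 min at room temperature, dark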
DNMT1 block – inhibitors of human DNMT1; 360,000 tested, 0.83% active; inhibition (reported as % activation of signal), % at 10 µM; P26358; DNMT1 molecular beacon, Hinp1I cleavage, fluorescence; in the data active = inhibition above about 50%
Rpn11 block – inhibitors of human proteasome Rpn11; O00487; human 26S proteasome, Ub4-pepOG fluorescence polarization; 20S core pre-blocked with epoxomicin; inhibition, % at 20 µM; 360,000 tested, 0.59% active; AID 588493;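 active = inhibition at 20 µM, scaled to each plate's controls, above about 33%, limit read from the data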
Beacon interf DR – beacon fluorescence artifact, dose response counter-screen; shares compounds with DNMT1 block; molecular beacon fluorescence, spectral interference counter-screen; IC50, µM; 200 tested, under 10 active; AID 602382; call rule not given here
DNMT1 inh conf – confirmation of human DNMT1 inhibitors. inhibition, % at 10 µM. DNMT1 molecular beacon HinP1I cleavage, fluorescence. 2,300 tested, 8% active. AID 602385. shares compounds with DNMT1 block;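 active = average inhibition of at least 30% in the single-concentration confirmation test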
Beacon interf – beacon fluorescence artifact counter-screen; AID 602387; 2,300 tested, 1% active; DNMT1 molecular beacon spectral interference counterscreen, fluorescence 485/520; activation (fluorescence interference), % at 10 µM; shares compounds with DNMT1 block;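 active = activation of at least 30% at 10 µM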;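 note: DNMT1 catalytic domain with a HinP1I cleavage step and a FAM/dabcyl DNA beacon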
Of the large screens only hits and unclear results are named; the others gave an inactive call (follow-up assays come after a bar, where shown). An excerpt weighted towards active compounds, which were near 2% of everything screened.

O=C(O)Cn1ncc2c1-c1ccoc1CC2	DNMT1 block 89 | DNMT1 inh conf inactive | Beacon interf inactive
COc1ccc(NS(=O)(=O)c2cccc(C(=O)N/N=C/c3ccc4c(c3)OCCO4)c2)cc1	DNMT1 block 60 | DNMT1 inh conf inactive | Beacon interf inactive
C=CCn1c(SCc2nc3sc4c(c3c(=O)[nH]2)CCCC4)nc2ccccc2c1=O	DNMT1 block 55 (not shown: Rpn11 block) | DNMT1 inh conf inactive | Beacon interf inactive
C[C@H](CO)N1C[C@H](C)[C@H](CN(C)C(=O)c2ccccc2F)Oc2ncc(Br)cc2C1=O	none (no result: Scp1 inh)
C=CCn1c(=O)c(C(=O)Nc2ccc(C)cc2)c(O)c2ccccc21	none
Cc1sc(NC(=O)c2cc(-c3ccc(Cl)cc3)nc3ccccc23)c(C(N)=O)c1C	DNMT1 block 61 | DNMT1 inh conf inactive | Beacon interf inactive
CCOC(=O)C1CCCN(C(=O)c2cc3c(=O)n4ccccc4nc3s2)C1 (stereo unspecified)	DNMT1 block 87 | DNMT1 inh conf inactive | Beacon interf inactive
COc1ccccc1OCCSc1nc2ccccc2n1CC(=O)O	DNMT1 block 80 (no result: Scp1 inh) | DNMT1 inh conf inactive | Beacon interf inactive
COc1cccc2c1OCC(C(=O)O)C2 (stereo unspecified)	DNMT1 block 53 | DNMT1 inh conf inactive | Beacon interf inactive
CC(=O)OCC1(C)CN(c2ccccc2)NC1=O (stereo unspecified)	none
COc1cccc(N(C(=O)Cn2nnc(-c3ccc(Cl)cc3)n2)C(C(=O)NCC2CCCO2)c2ccc(C)cc2)c1 (stereo unspecified)	DNMT1 block 59 | DNMT1 inh conf inactive | Beacon interf inactive
COc1cc2c(cc1NC(=O)CSc1cccc[n+]1[O-])oc1ccccc12	DNMT1 block 72 | DNMT1 inh conf inactive | Beacon interf inactive
O=C(N=C1SC2CS(=O)(=O)CC2N1CCc1ccccc1)C1CCCCC1 (stereo unspecified)	none
COc1ccc(NC(=O)/C=C/c2ccc(Br)o2)cn1	DNMT1 block 51 | DNMT1 inh conf inactive | Beacon interf inactive
CN(C)CCOc1nc(-c2ccccc2)nc2c1oc1ccccc12	DNMT1 block 65 | Beacon interf DR inactive | DNMT1 inh conf 57 | Beacon interf inactive
O=C(N/N=C/c1cc(Br)c(Br)o1)c1ccc2c(c1)OCCO2	Scp1 inh 84, DNMT1 block 72 | DNMT1 inh conf inactive | Beacon interf inactive
CC(=O)Nc1ccc(S(=O)(=O)NCC(CCC(=O)O)C(F)(F)F)cc1 (stereo unspecified)	DNMT1 block 60 | DNMT1 inh conf inactive | Beacon interf inactive
O=C(c1cc(-c2ccco2)nc2ccccc12)N1CCCC(C(F)(F)F)C1 (stereo unspecified)	DNMT1 block 66 | DNMT1 inh conf inactive | Beacon interf inactive
O=C(Cn1c2ccccc2c(=O)c2cc([N+](=O)[O-])ccc21)Nc1ccccc1Cl	DNMT1 block 56 | DNMT1 inh conf inactive | Beacon interf inactive
CSc1nc(NCCOCCO)c2sc3nc(-c4ccco4)c4c(c3c2n1)CCC4	DNMT1 block 87 | DNMT1 inh conf inactive | Beacon interf inactive
Cc1noc(C)c1S(=O)(=O)NC(=O)C1(C)CCN1C(=O)c1ccc(C2CCCCC2)cc1 (stereo unspecified)	none (no result: Scp1 inh)
Cc1ccccc1Cn1cc(NC(=O)c2cc3nc(-c4ccco4)cc(C(F)(F)F)n3n2)cn1	none
Nc1nnc(-c2ccco2)s1	none
COc1cccc(-c2nc(SC)nc3sc(C(=O)NC(C)(C)C)c(N)c23)c1	none
Brc1cnc2nc(SCc3nc4ccccc4[nH]3)[nH]c2c1	none
Cc1cccc(CN2[C@H](COCc3ccccc3)C=CS2(=O)=O)c1	none (no result: Scp1 inh)
O=C1N/C(=C/c2cccn2-c2ccccc2)C(=O)N1Cc1ccccc1F	none
O=C(CN1C(=O)/C(=C\c2ccco2)SC1=S)Nc1ccc(O)cc1C(=O)O	Scp1 inh 57, STEP block 80, DNMT1 block 90 (not shown: Rpn11 block) | DNMT1 inh conf inactive | Beacon interf inactive
CCCCOc1ccc(S(=O)(=O)NC(=O)C2(C)CCN2C(=O)CCc2ccccc2)cc1 (stereo unspecified)	none (no result: Scp1 inh)
CC(OC(=O)C12CC3CC(CC(O)(C3)C1)C2)C(N)=O (stereo unspecified)	none
COc1ccc(CC2(CO)CCN(S(=O)(=O)c3c(C)nn(C)c3Cl)CC2)cc1	none
Cc1ccc(NC(=O)CN2C(=O)S/C(=C/c3ccc(-c4cc(C(=O)O)ccc4C)o3)C2=O)cc1C	Scp1 inh 73, DNMT1 block 111 | Beacon interf DR inactive | DNMT1 inh conf 118 | Beacon interf inactive
C=CCNc1nc(C(=O)OCC(=O)c2ccc(Cl)cc2)cs1	none
COc1ccc(-c2nc(=S)c3c([nH]2)Oc2ccc(C)cc2C3)cc1O	none
CCOc1ccc(CCNC(=O)c2ccc(OCc3c(C)noc3C)cc2)cc1OCC	none
Cc1ccc(-c2nn(-c3ccccc3)cc2/C=C2\SC(=S)N(CC(=O)O)C2=O)cc1	none
O=C(Nc1ccc(Br)cc1)c1cc(-c2cccs2)on1	none
O=C(CCN1C(=O)/C(=C/c2ccco2)SC1=S)Nc1ccc(O)cc1C(=O)O	Scp1 inh 64, DNMT1 block 71 | DNMT1 inh conf inactive | Beacon interf inactive
COc1ccc(S(=O)(=O)N2CCC3CC2c2c(-c4ccc(C(F)(F)F)cc4)cccc23)cc1 (stereo unspecified)	none (no result: Scp1 inh)
O=[N+]([O-])c1cccc(/C=C/c2nc(C=Nc3ccc4ccccc4c3)c(O)o2)c1	DNMT1 block 53 | DNMT1 inh conf inactive | Beacon interf inactive
CCCN1CCN(C(=S)Nc2ccc(S(N)(=O)=O)cc2)CC1	none
Cc1ccc(N(CC(=O)NC2CCCC2)C(=O)c2nsc(Cl)c2Cl)cc1	none
O=C(COc1c(F)c(F)cc(F)c1F)NNC(=O)CC1CCS(=O)(=O)C1 (stereo unspecified)	none
CCCCCCc1cc2cc(-c3nnc(-c4ccccc4OC)o3)c(=O)oc2cc1O	DNMT1 block 100 (not shown: Rpn11 block) | DNMT1 inh conf inactive | Beacon interf inactive
Cc1cccc(NC(=O)CSc2nnc(-c3ccco3)c(-c3ccco3)n2)c1C	Scp1 inh 63, DNMT1 block 106 | DNMT1 inh conf inactive | Beacon interf inactive
